Activity calls are given as the source filed them. The rule behind the calls is not given here.
Legend:
[1] = AUC (0 to 1440 mins) in male albino Wistar rat brain at 60 mg/kg, po measured upto 1440 mins by HPLC-MS analysis; format: ADME, organism-based; details: in vivo, 24 h
Method in brief: (§1)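 Oral gavage via blunt needle into the stomach of male wild-type rats. Dose was 60 mg/kg from a 16 mM solution in 10% NMP, 25% Kolliphor EL and 65% saline. Rats were sacrificed at 15 time-points from 5 to 1440 min, 3 per point. Plasma and brain were analysed by HPLC-MS with non-compartmental analysis; values are mean ± SE of three.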

[2] = Permeability coefficient in male albino Wistar rat assessed as ratio of brain AUC to plasma AUC at 60 mg/kg, po measured upto 1440 mins by HPLC-MS analysis; format: ADME, organism-based; method in brief: as §1
[3] = Permeability coefficient in male albino Wistar rat assessed as ratio of brain AUC to plasma AUC at 0.013 mg/kg, iv measured upto 1440 mins by HPLC-MS analysis; format: ADME, organism-based
Method in brief: (§2)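 Single tail-vein injection into male wild-type rats, 0.1 mL per 100 g body weight. Solutions were 20 or 25 μM in saline with 3% DMSO, giving 0.013 or 0.018 mg/kg. Rats were exsanguinated at 5–1440 min (9 time-points, 3 per point). Plasma and brain levels were measured by HPLC-MS. Parameters came from non-compartmental analysis; values are mean ± SE of three.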

SH-SY5Y [4] = assay: Reduction in dehydrogenase activity in human SH-SY5Y cells at 100 uM measured after 4 to 24 hrs by […] assay; format: functional, cell-based; details: time 4-24 hrs
Method in brief: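 SH-SY5Y cells (passages 14–18) in DMEM/F12 with 15% FBS were exposed to compound (0.1–100 μM) for 4 and 24 h. WST-1 reagent was added and the absorbance change at 440 nm was read over 0–1 h. Results are % of control cells, mean ± SD, triplicate of ≥3 experiments.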

[5] = AUC (0 to 1440 mins) in male albino Wistar rat plasma at 60 mg/kg, po measured upto 1440 mins by HPLC-MS analysis; format: ADME, organism-based; details: in vivo, 24 h; method in brief: as §1
[6] = Apparent volume of distribution in male albino Wistar rat plasma at 0.013 mg/kg, iv measured upto 1440 mins by HPLC-MS analysis; format: ADME, organism-based; details: read-out: Vz; method in brief: as §2
[7] = Half life in male albino Wistar rat plasma at 0.013 mg/kg, iv measured upto 1440 mins by HPLC-MS analysis; format: ADME, organism-based; method in brief: as §2
[8] = AUC (0 to 1440 mins) in male albino Wistar rat brain at 0.013 mg/kg, iv measured upto 1440 mins by HPLC-MS analysis; format: ADME, organism-based; details: in vivo, 24 h; method in brief: as §2
[9] = Tmax in male albino Wistar rat brain at 60 mg/kg, po measured upto 1440 mins by HPLC-MS analysis; format: ADME, organism-based; method in brief: as §1
SH-SY5Y [10] = assay: Reduction in glutathione level in human SH-SY5Y cells at 100 uM measured after 24 hrs by monochlorobimane assay; format: functional, cell-based
Method in brief: (§3)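 SH-SY5Y cells (passages 14–18) in DMEM/F12 with 15% FBS were exposed to compound (0.1–100 μM) for 4 or 24 h. Monochlorobimane was then added to a final 40 μmol/L, and fluorescence (394/490 nm) was followed for 10 min. GSH is the slope as % of control, mean ± SD, triplicate of ≥3 experiments.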

[11] = AUC (0 to 1440 mins) in male albino Wistar rat plasma at 0.013 mg/kg, iv measured upto 1440 mins by HPLC-MS analysis; format: ADME, organism-based; details: in vivo, 24 h; method in brief: as §2
[12] = Cmax in male albino Wistar rat brain at 0.013 mg/kg, iv measured upto 1440 mins by HPLC-MS analysis; format: ADME, organism-based; method in brief: as §2
[13] = MRT in male albino Wistar rat plasma at 0.013 mg/kg, iv measured upto 1440 mins by HPLC-MS analysis; format: ADME, organism-based; method in brief: as §2
[14] = Tmax in male albino Wistar rat plasma at 0.013 mg/kg, iv measured upto 1440 mins by HPLC-MS analysis; format: ADME, organism-based; method in brief: as §2
[15] = Tmax in male albino Wistar rat brain at 0.013 mg/kg, iv measured upto 1440 mins by HPLC-MS analysis; format: ADME, organism-based; method in brief: as §2
[16] = Cmax in male albino Wistar rat brain at 60 mg/kg, po measured upto 1440 mins by HPLC-MS analysis; format: ADME, organism-based; method in brief: as §1
SH-SY5Y [17] = assay: Reduction in glutathione level in human SH-SY5Y cells at 100 uM measured after 4 hrs by monochlorobimane assay; format: functional, cell-based; method in brief: as §3
[18] = Cmax in male albino Wistar rat plasma at 0.013 mg/kg, iv measured upto 1440 mins by HPLC-MS analysis; format: ADME, organism-based; method in brief: as §2
[19] = MRT in male albino Wistar rat plasma at 0.018 mg/kg, iv measured upto 1440 mins by HPLC-MS analysis; format: ADME, organism-based; method in brief: as §2
[20] = Cmax in male albino Wistar rat plasma at 0.018 mg/kg, iv measured upto 1440 mins by HPLC-MS analysis; format: ADME, organism-based; method in brief: as §2
[21] = AUC (0 to 1440 mins) in male albino Wistar rat plasma at 0.018 mg/kg, iv measured upto 1440 mins by HPLC-MS analysis; format: ADME, organism-based; details: in vivo, 24 h; method in brief: as §2
[22] = Tmax in male albino Wistar rat plasma at 0.018 mg/kg, iv measured upto 1440 mins by HPLC-MS analysis; format: ADME, organism-based
Method in brief: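 Single tail-vein injection in male wild-type rats of a 25 μM dosing solution in saline with 3% DMSO, given at 0.1 mL per 100 g body weight. Three animals were killed at each of 5, 15, 30, 60, 90, 180, 240, 360 and 1440 min and exsanguinated. Plasma levels were measured by HPLC-MS. Parameters came from non-compartmental analysis, reported as mean ± SE of three.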

[23] = AUC (0 to 1440 mins) in male albino Wistar rat brain at 0.018 mg/kg, iv measured upto 1440 mins by HPLC-MS analysis; format: ADME, organism-based; details: in vivo, 24 h; method in brief: as §2
[24] = Permeability coefficient in male albino Wistar rat assessed as ratio of brain AUC to plasma AUC at 0.018 mg/kg, iv measured upto 1440 mins by HPLC-MS analysis; format: ADME, organism-based; method in brief: as §2
[25] = Tmax in male albino Wistar rat brain at 0.018 mg/kg, iv measured upto 1440 mins by HPLC-MS analysis; format: ADME, organism-based; method in brief: as §2
[26] = Half life in male albino Wistar rat plasma at 0.018 mg/kg, iv measured upto 1440 mins by HPLC-MS analysis; format: ADME, organism-based; method in brief: as §2
[27] = Apparent volume of distribution in male albino Wistar rat plasma at 0.018 mg/kg, iv measured upto 1440 mins by HPLC-MS analysis; format: ADME, organism-based; details: read-out: Vz; method in brief: as §2

SMILES: CC(=O)Nc1ccc2nc(NC(=O)Nc3ccc(O)c(Cl)c3)sc2c1
- AUC [1]: 15749 pmol·min
- Kp at 24 h [2]: 0.011
- Kp at 24 h [3]: 0.566
- inhibition (SH-SY5Y [4]): Active
- AUC [5]: 1431047 pmol·min
- Vd [6]: 147 L/kg
- half-life [7]: 15.8 min
- AUC [8]: 3299 pmol·min
- Tmax [9]: 35 min
- inhibition (SH-SY5Y [10]): inactive
- AUC [11]: 5832 pmol·min
- Cmax [12]: 0.0126 nM
- MRT [13]: 24.5 min
- Tmax [14]: 5 min
- Tmax [15]: 956 min
- Cmax [16]: 0.206 nM
- inhibition (SH-SY5Y [17]): Active
- Cmax [18]: 0.389 nM

SMILES: O=C(Nc1ccc(O)c(Cl)c1)Nc1nc2ccc(C(=O)O)cc2s1
- AUC [1]: 20135 pmol·min
- Kp at 24 h [2]: 0.095
- MRT [19]: 15.7 min
- Cmax [20]: 1.54 nM
- AUC [21]: 18961 pmol·min
- AUC [5]: 212993 pmol·min
- Tmax [22]: 5 min
- AUC [23]: 34 pmol·min
- Kp at 24 h [24]: 0.002
- Tmax [25]: 90 min
- Tmax [9]: 40 min
- half-life [26]: 29.4 min
- Cmax [16]: 0.154 nM
- Vd [27]: 135 L/kg

— ChEMBL document CHEMBL5620402, “Development of submicromolar 17β-HSD10 inhibitors and their in vitro and in vivo evaluation” (Eur J Med Chem, 2023)
